Laboratory results from ChEMBL document CHEMBL4229550, “An antimycobacterial pleuromutilin analogue effective against dormant bacilli” (Bioorg Med Chem, 2018).
Converted amounts (≈) assume the structure as drawn. The source made the active and inactive calls. The calls are words filed in the database; no cut-off is given here.

Key:
[1] = system: Streptococcus salivarius; assay: Bactericidal activity against Streptococcus salivarius ATCC 6301 incubated for 24 hrs under aerobic condition by MABA; assay type: functional; conditions: ATCC 6301, 24 h
[2] = system: Klebsiella pneumoniae; assay: Antibacterial activity against Klebsiella pneumoniae ATCC 12019 incubated for 24 hrs under aerobic condition by MABA; assay type: functional; conditions: ATCC 12019, 24 h, read-out: MIC100
Summary of the method: (§1)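 Mid-log cultures at OD 0.5 were exposed to serial dilutions under aerobic conditions at 37 °C for 24 h. Resazurin was then added from a 0.08% stock for 1 h. MIC100 was the lowest concentration where the dye stayed blue (pink means growth). Absorbance was also read at 570 and 600 nm.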

[3] = system: Staphylococcus aureus; assay: Antibacterial activity against Staphylococcus aureus ATCC 25923 incubated for 24 hrs under aerobic condition by MABA; assay type: functional; conditions: ATCC 25923, 24 h, read-out: MIC100; summary of the method: as §1
[4] = system: Mycolicibacterium smegmatis; assay: Bactericidal activity against Mycobacterium smegmatis ATCC 607 incubated for 48 hrs under aerobic condition by MABA; assay type: functional; conditions: ATCC 607, 48 h
[5] = system: Klebsiella pneumoniae; assay: Bactericidal activity against Klebsiella pneumoniae ATCC 12019 incubated for 24 hrs under aerobic condition by MABA; assay type: functional; conditions: ATCC 12019, 24 h
[6] = system: Escherichia coli; assay: Inhibition of protein translation/transcription in Escherichia coli S30 cell extract at 0.5 ug/ml using circular DNA with pBESTluc after 60 mins by luciferase reporter gene assay; assay type: functional
Summary of the method: (§2)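 Coupled transcription/translation used E. coli S30 extract, amino acid mix and premix, with the pBESTluc template carrying firefly luciferase under the tac promoter. Compounds were added in DMSO and reactions were started with DNA. Incubation was 60 min at 37 °C, stopped on ice, and luciferase was read after adding assay substrate.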

[7] = Selectivity index, ratio of IC50 for African green monkey Vero cells to MIC100 for replicating Mycobacterium tuberculosis H37Rv by MABA; assay type: toxicity; conditions: read-out: Selectivity Index
Summary of the method: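 Vero cells are cultured in EMEM with 10% FBS and exposed for 72 h to 0.78–200 µg/mL. Medium is switched to phenol-red-free EMEM, MTT is added, and formazan is read at 570 nm to give IC50. The selectivity index is Vero IC50 divided by the MABA MIC.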

[8] = system: Mycobacterium tuberculosis; assay: Bactericidal activity against replicating Mycobacterium tuberculosis H37Rv incubated for 15 days under aerobic condition by MABA; assay type: functional; conditions: 360 h
Summary of the method: (§3)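 Mtb H37Rv grown in 7H9/OADC at 37 °C with shaking to OD600 0.5. The 0.5-OD culture is exposed aerobically to serial dilutions for 15 days at 37 °C. Resazurin (0.02% stock) is then added for 4 h at 37 °C with shaking.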

[9] = Metabolic stability in Sprague-Dawley rat liver microsomes at 500 ng/ml preincubated for 5 mins followed by NADPH addition […] by C-MS/MS analysis; assay type: ADME, microsome; conditions: 10 min
[10] = system: Acinetobacter baumannii; assay: Bactericidal activity against Acinetobacter baumannii ATCC 19606 incubated for 24 hrs under aerobic condition by MABA; assay type: functional; conditions: ATCC 19606 = CIP 70.34 = JCM 6841, 24 h
[11] = system: Escherichia coli; assay: Antibacterial activity against Escherichia coli ATCC 10798 incubated for 24 hrs under aerobic condition by MABA; assay type: functional; conditions: ATCC 10798, 24 h, read-out: MIC100; summary of the method: as §1
[12] = system: Escherichia coli; assay: Inhibition of protein translation/transcription in Escherichia coli S30 cell extract at 0.1 ug/ml using circular DNA with pBESTluc after 60 mins by luciferase reporter gene assay; assay type: functional; summary of the method: as §2
[13] = system: Staphylococcus aureus; assay: Bactericidal activity against Staphylococcus aureus BAA 1683 incubated for 24 hrs under aerobic condition by MABA; assay type: functional; conditions: BAA 1683, 24 h
[14] = system: Clostridioides difficile; assay: Bactericidal activity against Clostridium difficile ATCC 700057 incubated for 24 hrs […] by MABA; assay type: functional; conditions: ATCC 700057, 24 h
[15] = system: Acinetobacter baumannii; assay: Antibacterial activity against Acinetobacter baumannii ATCC 19606 incubated for 24 hrs under aerobic condition by MABA; assay type: functional; conditions: ATCC 19606 = CIP 70.34 = JCM 6841, 24 h, read-out: MIC100; summary of the method: as §1
[16] = system: Staphylococcus aureus; assay: Bactericidal activity against Staphylococcus aureus BAA 44 incubated for 24 hrs under aerobic condition by MABA; assay type: functional; conditions: BAA 44, 24 h
[17] = system: Mycolicibacterium smegmatis; assay: Antibacterial activity against Mycobacterium smegmatis ATCC 607 incubated for 48 hrs under aerobic condition by MABA; assay type: functional; conditions: ATCC 607, 48 h, read-out: MIC100
Summary of the method: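 Mid-log culture at OD 0.5 was incubated with serial dilutions aerobically at 37 °C for 48 h. Resazurin was then added from a 0.08% stock for 1 h. MIC100 was the lowest concentration that stayed blue; absorbance was also read at 570/600 nm.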

[18] = system: Enterococcus faecalis; assay: Antibacterial activity against Enterococcus faecalis ATCC 349 incubated for 24 hrs under aerobic condition by MABA; assay type: functional; conditions: ATCC 349, 24 h, read-out: MIC100; summary of the method: as §1
[19] = system: Mycobacterium tuberculosis; assay: Antibacterial activity against Mycobacterium tuberculosis; assay type: functional; conditions: read-out: MIC100; summary of the method: as §3
[20] = system: Staphylococcus aureus; assay: Bactericidal activity against Staphylococcus aureus ATCC 25923 incubated for 24 hrs under aerobic condition by MABA; assay type: functional; conditions: ATCC 25923, 24 h
[21] = system: Bacillus subtilis; assay: Bactericidal activity against Bacillus subtilis ATCC 6051 incubated for 24 hrs under aerobic condition by MABA; assay type: functional; conditions: ATCC 6051, 24 h
[22] = system: Staphylococcus aureus; assay: Antibacterial activity against Staphylococcus aureus BAA 2094 incubated for 24 hrs under aerobic condition by MABA; assay type: functional; conditions: BAA 2094, 24 h, read-out: MIC100
Summary of the method: (§4)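 Resazurin was then added from a 0.08% stock for 1 h. MIC100 was the lowest concentration where the dye stayed blue (pink means growth). Absorbance was also read at 570 and 600 nm.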

[23] = system: Enterococcus faecalis; assay: Antibacterial activity against Enterococcus faecalis ATCC 19433 incubated for 24 hrs under aerobic condition by MABA; assay type: functional; conditions: ATCC 19433, 24 h, read-out: MIC100; summary of the method: as §1
[24] = system: Streptococcus pneumoniae; assay: Bactericidal activity against Streptococcus pneumoniae ATCC 6301 incubated for 24 hrs under aerobic condition by MABA; assay type: functional; conditions: ATCC 6301, 24 h
[25] = system: Staphylococcus aureus; assay: Bactericidal activity against Staphylococcus aureus incubated for 24 hrs under aerobic condition by MABA; assay type: functional
[26] = system: Staphylococcus aureus; assay: Bactericidal activity against Staphylococcus aureus BAA 2094 incubated for 24 hrs under aerobic condition by MABA; assay type: functional; conditions: BAA 2094, 24 h
[27] = system: Staphylococcus aureus; assay: Antibacterial activity against Staphylococcus aureus BAA 1683 incubated for 24 hrs under aerobic condition by MABA; assay type: functional; conditions: BAA 1683, 24 h, read-out: MIC100; summary of the method: as §1
[28] = system: Streptococcus salivarius; assay: Antibacterial activity against Streptococcus salivarius […] incubated for 24 hrs under aerobic condition by MABA; assay type: functional; conditions: read-out: MIC100; summary of the method: as §4
[29] = system: Staphylococcus aureus; assay: Antibacterial activity against Staphylococcus aureus BAA 44 incubated for 24 hrs under aerobic condition by MABA; assay type: functional; conditions: BAA 44, 24 h, read-out: MIC100; summary of the method: as §1
[30] = system: Escherichia coli; assay: Bactericidal activity against Escherichia coli ATCC 10798 incubated for 24 hrs under aerobic condition by MABA; assay type: functional; conditions: ATCC 10798, 24 h
[31] = system: Vero; assay: Cytotoxicity against African green monkey Vero cells assessed as reduction in cell viability after 72 hrs by MTT assay; assay type: cell-based; conditions: Chlorocebus sabaeus
Summary of the method: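 Vero cells were grown in complete EMEM with 10% FBS and exposed for 72 h to 0.78–200 µg/mL. The medium was then swapped for phenol-red-free EMEM and MTT was added. Formazan absorbance was read at 570 nm to give IC50.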

[32] = system: Enterococcus faecalis; assay: Bactericidal activity against Enterococcus faecalis ATCC 19433 incubated for 24 hrs under aerobic condition by MABA; assay type: functional; conditions: ATCC 19433, 24 h
[33] = system: Mycobacterium tuberculosis; assay: Bactericidal activity against Mycobacterium tuberculosis H37Rv at 2 times MIC measured every 24 hrs up to 12 days by time kill assay relative to control; assay type: functional
Summary of the method: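 Mid-log H37Rv (OD 0.5) is diluted to OD 0.25 and exposed at MIC, 2×MIC or 4×MIC. Every 24 h cultures are diluted 10- to 10,000-fold and plated on 7H10/OADC agar. Plates are incubated 15 days at 37 °C before colony counts.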

[34] = system: Erythrocyte; assay: Hemolytic activity in sheep erythrocytes after 2 hrs; assay type: ADME, cell-based; conditions: Ovis aries
Summary of the method: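 Washed heparinized sheep erythrocytes at 3% in buffer pH 7.4 were treated with 2–200 µg/mL for 2 h at 37 °C with gentle shaking. Triton X-100 (0.01–1%) was the positive control and PEG:H2O diluent the negative control. Released hemoglobin was read at OD540 and % hemolysis calculated against both controls.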

[35] = system: Bacillus subtilis; assay: Antibacterial activity against Bacillus subtilis ATCC 6051 incubated for 24 hrs under aerobic condition by MABA; assay type: functional; conditions: ATCC 6051, 24 h, read-out: MIC100; summary of the method: as §1
[36] = system: Streptococcus pneumoniae; assay: Antibacterial activity against Streptococcus pneumoniae ATCC 6301 incubated for 24 hrs under aerobic condition by MABA; assay type: functional; conditions: ATCC 6301, 24 h, read-out: MIC100; summary of the method: as §1
[37] = system: Enterococcus faecalis; assay: Bactericidal activity against Enterococcus faecalis ATCC 349 incubated for 24 hrs under aerobic condition by MABA; assay type: functional; conditions: ATCC 349, 24 h
[38] = system: Staphylococcus aureus; assay: Antibacterial activity against Staphylococcus aureus incubated for 24 hrs under aerobic condition by MABA; assay type: functional; conditions: read-out: MIC100; summary of the method: as §4

C=C[C@]1(C)C[C@@H](OC(=O)CSC(C)(C)CNC(=O)[C@H](N)CC(C)C)[C@]2(C)[C@H](C)CC[C@]3(CCC(=O)[C@H]32)[C@@H](C)[C@@H]1O
MBC [1]: > 25 µg/mL
MIC [2]: 25 µg/mL (≈ 43.2 µM)
MIC [3]: > 25 µg/mL
MBC [4]: > 25 µg/mL
MBC [5]: > 25 µg/mL
inhibition [6]: Active
selectivity ratio [7]: 16
MBC [8]: 1.46 µg/mL (≈ 2.52 µM)
Stability [9]: Unstable
MBC [10]: 25 µg/mL (≈ 43.2 µM)
MIC [11]: 12.5 µg/mL (≈ 21.6 µM)
inhibition [12]: Active
MBC [13]: > 25 µg/mL
MBC [14]: 1.56 µg/mL (≈ 2.69 µM)
MIC [15]: 12.5 µg/mL (≈ 21.6 µM)
MBC [16]: > 25 µg/mL
MIC [17]: 6.25 µg/mL (≈ 10.8 µM)
MIC [18]: > 25 µg/mL
MIC [19]: < 6.25 µg/mL
MBC [20]: > 25 µg/mL
MBC [21]: 25 µg/mL (≈ 43.2 µM)
MIC [22]: > 25 µg/mL
MIC [23]: 12.5 µg/mL (≈ 21.6 µM)
MBC [24]: > 25 µg/mL
MBC [25]: 0.8 µg/mL (≈ 1.38 µM)
MBC [26]: > 25 µg/mL
MIC [27]: > 25 µg/mL
MIC [28]: 6.25 µg/mL (≈ 10.8 µM)
MIC [29]: > 25 µg/mL
MBC [30]: > 25 µg/mL
IC50 [31]: 25 µg/mL (≈ 43.2 µM)
MBC [32]: 25 µg/mL (≈ 43.2 µM)
Activity [33]: 100%
IC50 [34]: > 200 µM
MIC [35]: 12.5 µg/mL (≈ 21.6 µM)
MIC [36]: 25 µg/mL (≈ 43.2 µM)
MBC [37]: > 25 µg/mL
MIC [38]: 0.4 µg/mL (≈ 0.691 µM)
